According to ChEMBL document CHEMBL4811303, “Synthesis and evaluation of trypanocidal activity of derivatives of naturally occurring 2,5-diphenyloxazoles” (Bioorg Med Chem, 2021):

Assays:
[1] = test system: Trypanosoma brucei brucei; experiment: Trypanocidal activity against Trypanosoma brucei brucei assessed as reduction in intracellular ATP production incubated for 72 hrs by CellTiter-Glo luminescent cell viability assay; format: functional, organism-based
Summary of the method: (§1)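 Bloodstream trypanosomes in 96-well culture were exposed to compound in 5-fold serial dilutions from 25 µg/mL to 1.6 ng/mL for 72 h. Seeding and temperature: T. b. brucei, T. b. gambiense and T. b. rhodesiense at 5×10^3 cells/mL and 37 °C; T. evansi at 1×10^4 cells/mL and 37 °C; T. congolense at 2×10^5 cells/mL and 33 °C. Viability was read as intracellular ATP by CellTiter-Glo luminescence. Three replicates; IC50 calculated.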

Trypanosoma congolense = experiment: Trypanocidal activity against Trypanosoma congolense assessed as reduction in intracellular ATP production incubated for 72 hrs by CellTiter-Glo luminescent cell viability assay; format: functional, organism-based; summary of the method: as §1
Trypanosoma evansi = experiment: Trypanocidal activity against Trypanosoma evansi assessed as reduction in intracellular ATP production incubated for 72 hrs by CellTiter-Glo luminescent cell viability assay; format: functional, organism-based; summary of the method: as §1
[2] = test system: Trypanosoma brucei rhodesiense; experiment: Trypanocidal activity against Trypanosoma brucei rhodesiense assessed as reduction in intracellular ATP production incubated for 72 hrs by CellTiter-Glo luminescent cell viability assay; format: functional, organism-based; summary of the method: as §1
[3] = Selectivity index, ratio of IC50 for cytotoxicity against bovine MDBK cells to IC50 for Trypanocidal activity against Trypanosoma congolense
[4] = test system: Trypanosoma brucei gambiense; experiment: Trypanocidal activity against Trypanosoma brucei gambiense assessed as reduction in intracellular ATP production incubated for 72 hrs by CellTiter-Glo luminescent cell viability assay; format: functional, organism-based; summary of the method: as §1
MDBK cells (Bos taurus) = experiment: Cytotoxicity against bovine MDBK cells assessed as reduction in cell viability incubated for 72 hrs by CCK8 assay
[5] = Selectivity index, ratio of IC50 for cytotoxicity against bovine MDBK cells to IC50 for Trypanocidal activity against Trypanosoma brucei brucei; settings: cattle
[6] = Selectivity index, ratio of IC50 for cytotoxicity against bovine MDBK cells to IC50 for Trypanocidal activity against Trypanosoma brucei gambiense; settings: cattle
[7] = Selectivity index, ratio of IC50 for cytotoxicity against bovine MDBK cells to IC50 for Trypanocidal activity against Trypanosoma brucei rhodesiense
[8] = Selectivity index, ratio of IC50 for cytotoxicity against bovine MDBK cells to IC50 for Trypanocidal activity against Trypanosoma evansi

Row | SMILES | IC50 [1] [µM] | IC50 (Trypanosoma congolense) [µM] | IC50 (Trypanosoma evansi) [µM] | IC50 [2] [µM] | selectivity ratio [3] | IC50 [4] [µM] | IC50 (MDBK cells (Bos taurus)) [µM] | selectivity ratio [5] | selectivity ratio [6] | selectivity ratio [7] | selectivity ratio [8]
1 | CC1CS(=O)(=O)CCN1/N=C/c1ccc([N+](=O)[O-])o1 (stereo unspecified) [NIFURTIMOX] | 4.7 | 1.1 | 2.6 | 4.4 |  |  |  |  |  |  | 
2 | COc1cccc(-c2ncc(-c3ccccc3NC(C)=O)o2)c1OC | > 73.9 | 38.2 | > 73.9 | > 73.9 | > 7.8 | > 73.9 | > 296 |  |  |  | 
3 | COc1ccccc1-c1nnc(-c2cccc(OC)c2OC)s1 | 29.8 | 3.8 | 28.1 | 27.2 | > 80 | 22.1 | > 305 | > 10 | > 14 | > 11 | > 11
4 | COc1ccc(-c2cnc(-c3cccc(OC)c3OC)o2)cc1 | 76.4 | 17.3 | 64.5 | 77 | 1.3 | 74.5 | 22.8 | 0.3 | 0.31 | 0.3 | 0.35
5 | Oc1ccccc1-c1nnc(-c2cccc(O)c2O)o1 | 1.9 | 0.67 | 0.81 | 1.9 | 8.8 | 1.9 | 5.9 | 3.1 | 3.1 | 3.1 | 7.2
6 | Oc1ccccc1-c1cnc(-c2cccc(O)c2O)s1 | 7.7 | 2.3 | 4 | 7.8 | 8.8 | 8.2 | 20 | 2.6 | 2.4 | 2.6 | 5
7 | COc1ccc(OC)c(-c2cnc(-c3ccccc3OC)o2)c1 | > 80.3 | 4.3 | > 80.3 | > 80.3 | > 75 | 22.2 | > 321 |  | > 14 |  | 
8 | COc1cccc(-c2ncc(-c3ccccc3)o2)c1OC | 86.6 | 4 | 59.3 | 84.1 | 10 | 84.7 | 40.6 | 0.47 | 0.48 | 0.48 | 0.68
9 | COc1cccc(-c2cnc(-c3cccc(OC)c3)o2)c1 | 62.2 | 21.4 | 53.9 | 66.5 | > 17 | 66.9 | > 355 | > 5.7 | > 5.3 | > 5.3 | > 6.6
10 | COc1ccc(-c2cnc(-c3ccc(OC)c(OC)c3OC)o2)c(OC)c1OC | 37.6 | 16.4 | 60.4 | 31.4 | 2.4 | 40.5 | 39.7 | 1.1 | 0.98 | 1.3 | 0.66
11 | COc1cccc(-c2ncc(-c3ccccc3OCc3ccccc3)o2)c1OC | 15.5 | 7.7 | 16.7 | 15.8 | 13 | 16.2 | 97.6 | 6.3 | 6 | 6.2 | 5.8
12 | CC(=O)Oc1ccccc1-c1cnc(-c2cccc(OC(C)=O)c2OC(C)=O)o1 | 4.6 | 0.8 | 5.6 | 2.5 | 6.6 | 6.5 | 5.3 | 1.2 | 0.82 | 2.1 | 0.96
13 | COc1ccccc1-c1cnc(-c2cccc(OC)c2OC)o1 | > 80.3 | 0.78 | > 80.3 | > 80.3 | > 414 | > 80.3 | > 321 |  |  |  | 
14 | COc1ccccc1-c1nnc(-c2cccc(OC)c2OC)o1 | 13.3 | 2.7 | 7.5 | 13.4 | 12 | 13.3 | 32.3 | 2.4 | 2.4 | 2.4 | 4.3
15 | COc1cccc(-c2ncc(-c3ccccc3N(C)C)o2)c1OC | 20.4 | 4.6 | 24.7 | 23.3 | > 66 | 35.2 | > 308 | > 15 | > 8.8 | > 13 | > 12
16 | CC(=O)Oc1ccc(OC(C)=O)c(-c2ncc(-c3ccccc3OC(C)=O)o2)c1 | 33.6 | 14.4 | 34 | 56 | 4.4 | 55.3 | 64.2 | 1.9 | 1.2 | 1.1 | 1.9
17 | COc1ccc(-c2cnc(-c3ccc(OC)cc3)o2)cc1 | > 88.9 | > 88.9 | > 88.9 | > 88.9 |  | > 88.9 | > 355 |  |  |  | 
18 | COc1ccc(OC)c(-c2ncc(-c3ccccc3OC)o2)c1 | > 80.3 | > 80.3 | > 80.3 | > 80.3 |  | > 80.3 | > 321 |  |  |  | 
19 | COc1cccc(-c2ncc(-c3ccccc3O)o2)c1OC | > 84.1 | > 84.1 | > 84.1 | > 84.1 |  | > 84.1 | > 336 |  |  |  | 
20 | COc1ccc(OC)c(-c2cnc(-c3ccccc3)o2)c1 | > 88.9 | 15.4 | > 88.9 | > 88.9 | > 23 | > 88.9 | > 355 |  |  |  | 
21 | COc1ccc(OC)c(-c2cnc(-c3cc(OC)ccc3OC)o2)c1 | > 73.2 | 2.9 | > 73.2 | > 73.2 | > 100 | > 73.2 | > 293 |  |  |  | 
22 | Cc1ccc(C(=O)Nc2ccc(S(=O)(=O)O)c3cc(S(=O)(=O)O)cc(S(=O)(=O)O)c23)cc1NC(=O)c1cccc(NC(=O)Nc2cccc(C(=O)Nc3cc(C(=O)Nc4ccc(S(=O)(=O)O)c5cc(S(=O)(=O)O)cc(S(=O)(=O)O)c45)ccc3C)c2)c1 [SURAMIN] | 0.066 | 7.2 | 0.38 | 0.076 |  | 0.064 |  |  |  |  | 
23 | COc1ccc(OC)c(-c2cnc(-c3cccc(OC)c3OC)o2)c1 | > 73.2 | 1.6 | > 73.2 | > 73.2 | > 188 | > 73.2 | > 293 |  |  |  | 
24 | COc1ccccc1-c1cnc(-c2ccccc2OC)o1 | > 88.9 | 2.8 | > 88.9 | > 88.9 | > 128 | > 88.9 | > 355 |  |  |  | 
25 | CCOc1ccccc1-c1cnc(-c2cccc(OC)c2OC)o1 | > 76.8 | 4.4 | > 76.8 | > 76.8 | > 69 | > 76.8 | > 307 |  |  |  | 
